Measurements from different studies.
Protocols differ between the studies behind these lines.
SLC22A2: Solute carrier family 22 member 2 (SLC22A2, Homo sapiens, UniProt O15244)

SMILES | target or system | assay | test system | setting | endpoint | result
COc1ccc(S(=O)(=O)ON=C2C=C(C)C(=O)C(C)=C2)cc1 | MDA-MB-468 | cell growth or viability | – | – | CC50 | 2570 nM
COC(=O)c1csc(C(=O)c2c[nH]c3ccccc23)n1 | Aryl hydrocarbon receptor (AHR, Homo sapiens, UniProt P35869) | reporter gene, agonist, luciferase | – | – | EC50 | 4.6 nM
COc1ccc(-c2ocnc2C(=O)NCCCn2cncn2)cc1Cl | THLE | cell growth or viability | – | – | IC50 | 117000 nM
CC(C)(O)c1ccccc1-c1ccc2[nH]c(/C=C/c3ccc(C(F)(F)F)cc3)nc2c1 | – | – | male human, plasma | oral, 60 mg, single dose, fasted, healthy volunteers | half-life | 53.4 h
O=C(O)CSc1nnc(Br)n1-c1ccc(C2CC2)c2ccccc12 | SLC22A2 | transporter uptake, inhibitor | MDCK-II | 100 µM, 5 min | inhibition | 26%
CC[C@H](C)[C@H](NC(=O)[C@H](CCC(=O)O)NC(=O)[C@H](CO)NC(=O)[C@@H](NC(=O)[C@@H](N)CO)C(C)C)C(=O)N[C@@H](CCC(N)=O)C(=O)N[C@@H](CC(C)C)C(=O)N[C@@H](CCSC)C(=O)N[C@@H](Cc1cnc[nH]1)C(=O)N[C@@H](CC(N)=O)C(=O)N[C@@H](CC(C)C)C(=O)NCC(=O)N[C@@H](CCCCN)C(=O)N[C@@H](Cc1cnc[nH]1)C(=O)N[C@@H](CC(C)C)C(=O)N[C@@H](CC(N)=O)C(=O)N[C@@H](CO)C(=O)N[C@@H](CCSC)C(=O)N[C@@H](CCC(=O)O)C(=O)N[C@@H](CCCN=C(N)N)C(=O)N[C@H](C(=O)N[C@@H](CCC(=O)O)C(=O)N[C@@H](Cc1c[nH]c2ccccc12)C(=O)N[C@@H](CC(C)C)C(=O)N[C@@H](CCCN=C(N)N)C(=O)N[C@@H](CCCCN)C(=O)N[C@@H](CCCCN)C(=O)N[C@@H](CC(C)C)C(=O)N[C@@H](CCC(N)=O)C(=O)N[C@@H](CC(=O)O)C(=O)N[C@H](C(=O)N[C@@H](Cc1cnc[nH]1)C(=O)N[C@@H](CC(N)=O)C(=O)N[C@@H](Cc1ccccc1)C(=O)O)C(C)C)C(C)C | – | chemical stability, HPLC | aqueous buffer | 0.5 mg/mL, 2 min, pH 6.5 | compound remaining | 100%
CC(C)n1cc(C#N)c2cc(-n3cc(C(=O)O)cn3)ccc21 | – | – | human, plasma | oral, 400 mg, single dose, fasted, healthy volunteers | half-life | 13.1 h
CON=C(N)c1ccc(-c2ccc(-c3ccc(C(N)=NOC)cc3)o2)cc1 | Cytochrome P450 1B1 (CYP1B1, Homo sapiens, UniProt Q16678) | enzyme activity, substrate | – | – | Km | 0.3 µM
C=C[C@H]1C[N@@]2CC[C@H]1C[C@@H]2[C@@H](O)c1ccnc2ccc(OC)cc12 | SLC22A2 | transporter uptake, inhibitor | MDCK-II | 100 µM, 5 min | inhibition | 78%
